Results published in ChEMBL document CHEMBL4346736, “Anti-proliferative activity and structure-activity relationship of honokiol derivatives” (Bioorg Med Chem, 2019).

Key:
[1] = Partition coefficient, log P of the compound; type: physicochemical; details: octanol/water
HepG2 [2] = assay: Antiproliferative activity against human HepG2 cells after 48 hrs by MTT assay; type: functional, cell-based; details: HepG2, 48 h
Summary of the method: (§1)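 Cells from the Institute of Cell Biology, CAS (Shanghai), grown in RPMI-1640 with 10% FBS and 100 U/mL penicillin-streptomycin at 37 °C under 5% CO2. Cells were exposed to compounds for 48 h, and viability was read by MTT (or MTS). IC50, the concentration giving 50% inhibition, was calculated by the Logit method. Data are representative of 3 independent experiments.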

K562 [3] = assay: Antiproliferative activity against human K562 cells after 48 hrs by MTT assay; type: functional, cell-based; details: K562, 48 h; summary of the method: as §1
A549 = assay: Antiproliferative activity against human A549 cells after 48 hrs by MTT assay; type: functional, cell-based; details: A549, 48 h; summary of the method: as §1
K562 [4] = assay: Antiproliferative activity against human K562 cells; type: functional, cell-based; summary of the method: as §1
HepG2 [5] = assay: Antiproliferative activity against human HepG2 cells; type: functional, cell-based; summary of the method: as §1
HCT-116 = assay: Antiproliferative activity against human HCT116 cells after 72 hrs by MTT assay; type: functional, cell-based; details: HCT-116, 72 h
HepG2 [6] = assay: Antiproliferative activity against human HepG2 cells after 72 hrs by MTT assay; type: functional, cell-based; details: HepG2, 72 h
NCI-H1975 = assay: Antiproliferative activity against human NCI-H1975 cells after 72 hrs by MTT assay; type: functional, cell-based; details: NCI-H1975, 72 h

SMILES | logP [1] | also measured
C/C=C/c1ccc(O)c(-c2cc(/C=C/C)ccc2O)c1 | 5.36 | 
C=CCc1cc(O)c(O)c(-c2cc(CC=C)cc(O)c2O)c1 | 3.76 | 
C=CCc1cccc(-c2cccc(CC=C)c2O)c1O | 4.75 | 
C=CCc1ccc(O)c(-c2ccc(OCC)c(CC=C)c2)c1 | 5.45 | 
C=CCc1ccc(OCC)c(-c2ccc(O)c(CC=C)c2)c1 | 5.66 | 
C=CCc1cc(C=O)c(OC)c(-c2ccc(O)c(CC=C)c2)c1 | 5 | 
C=CCc1cc(C=O)c(OC)c(-c2ccc(OC)c(CC=C)c2)c1 | 5.07 | 
C=CCc1cc(C=O)c(OCC)c(-c2ccc(OCC)c(CC=C)c2)c1 | 5.82 | 
C=CCc1cc(CO)c(O)c(-c2ccc(O)c(CC=C)c2)c1 | 4.27 | 
C=CCc1cc(CO)c(O)c(-c2cc(CO)c(O)c(CC=C)c2)c1 | 3.33 | 
C=CCc1ccc(OC)c(-c2cc(CC=C)ccc2OC)c1 | 5.35 | 
Oc1ccccc1-c1ccccc1O | 3.2 | 
C=CCc1cc(Br)c(O)c(-c2ccc(OC)c(CC=C)c2)c1 | 5.81 | 
C=CCc1cc(-c2ccc(OC)c(CC=C)c2)c(O)c(-c2ccc(OC)c(CC=C)c2)c1 | 7.61 | 
C=CCc1cc(-c2ccc(OC)c(CC=C)c2)ccc1O | 5.28 | 
C=CCc1cc(-c2cccc(CC=C)c2O)ccc1OC | 5.05 | 
C=CCc1ccc(O)c(-c2cccc(CC=C)c2O)c1 | 4.77 | 
C=CCc1cc(C(C)(C)c2ccc(O)c(CC=C)c2)ccc1O | 5.8 | 
C=CCc1cc(C2(c3ccc(O)c(CC=C)c3)CCCCC2)ccc1O | 6.97 | 
C=CCc1cc(C(=C(Cl)Cl)c2ccc(O)c(CC=C)c2)ccc1O | 6.17 | 
C=CCc1cc(C(c2ccc(O)c(CC=C)c2)c2ccccn2)ccc1O | 5.41 | 
C=CCc1cc(/C(CC)=C(\CC)c2ccc(O)c(CC=C)c2)ccc1O | 6.74 | 
C=CCc1cc(-c2ccc(O)c(CC=C)c2)ccc1O | 5.21 | 
C=CCc1cc(Cc2ccc(O)c(CC=C)c2)ccc1O | 5.38 | 

SMILES | logP [1] | also measured
CCCc1ccc(O)c(-c2cc(CCC)ccc2O)c1 | 5.76 | 
CCCc1ccc(O)c(-c2ccc(O)c(CCC)c2)c1 | 5.97 | IC50 (HepG2 [2]): 30.8 µM; IC50 (K562 [3]): 18.2 µM; IC50 (A549): 30.4 µM
C=CCc1cc(-c2cccc(CC=C)c2O)ccc1O | 4.98 | 
COc1ccc(-c2cc(/C=C/C=O)ccc2O)cc1/C=C/C=O | 4.34 | 
C=CCc1ccc(O)c(-c2ccc(O)c(CC(O)CO)c2)c1 (centres undefined) | 3.08 | IC50 (HepG2 [2]): 25.3 µM; IC50 (K562 [3]): 100 µM; IC50 (A549): 90.4 µM
C=CCc1cc(/C=N\C2CCCCC2)c(O)c(-c2ccc(O)c(CC=C)c2)c1 | 6.67 | 
C=CCc1cc(CN2CCOCC2)c(O)c(-c2cc(CC=C)c(O)c(CN3CCOCC3)c2)c1 | 3.95 | IC50 (K562 [4]): > 40 µM; IC50 (HepG2 [5]): > 40 µM
C=CCc1cc(CN2CCC(O)CC2)c(O)c(-c2cc(CC=C)c(O)c(CN3CCC(O)CC3)c2)c1 | 2.31 | IC50 (K562 [4]): 25.5 µM; IC50 (HepG2 [5]): > 40 µM
C=CCc1ccc(O)c(-c2ccc3oc(C)cc3c2)c1 | 4.79 | IC50 (HepG2 [2]): 107 µM; IC50 (K562 [3]): 67.9 µM; IC50 (A549): 71.5 µM
C=CCc1cc(NC(=O)CCl)c(O)c(-c2cc(CC=C)c(O)c(NC(=O)CCl)c2)c1 | 4.22 | IC50 (HepG2 [2]): 19.1 µM; IC50 (K562 [3]): 21.6 µM; IC50 (A549): 29.3 µM
CCCc1ccc(O)c(-c2ccc3oc(C)cc3c2)c1 | 5.27 | IC50 (HepG2 [2]): 88.3 µM; IC50 (K562 [3]): 73.9 µM; IC50 (A549): 61.9 µM
C=CCc1cc(CN2CCSCC2)c(O)c(-c2cc(CC=C)c(O)c(CN3CCSCC3)c2)c1 | 5.03 | IC50 (K562 [4]): > 40 µM; IC50 (HepG2 [5]): > 40 µM
C=CCc1cc(/C=N\CCCCCC)c(O)c(-c2ccc(O)c(CC=C)c2)c1 | 7.22 | 
CCCc1cc(C)c(O)c(-c2cc(C)c(O)c(CCC)c2)c1 | 6.51 | IC50 (HepG2 [2]): 34.5 µM; IC50 (K562 [3]): 26.2 µM; IC50 (A549): 29.2 µM
C=CCc1cc(N=O)c(O)c(-c2cc(CC=C)c(O)c(N=O)c2)c1 | 4.45 | IC50 (HepG2 [2]): > 128 µM; IC50 (K562 [3]): > 128 µM; IC50 (A549): > 128 µM
C=CCc1cc(-c2ccc3c(c2)OCCO3)ccc1OC | 4.05 | 
C=CCc1cc(/C=N\c2ccc(N)cc2)c(O)c(-c2ccc(O)c(CC=C)c2)c1 | 5.54 | 
C=CCc1cc(CN2CCC(N)CC2)c(O)c(-c2cc(CC=C)c(O)c(CN3CCC(N)CC3)c2)c1 | 2.79 | IC50 (K562 [4]): 9.1 µM; IC50 (HepG2 [5]): 17 µM
C=CCc1ccc(O)c(-c2cc(CC=C)c3oncc3c2)c1 | 4.78 | 
C=CCc1cc(CN2CCN(C)CC2)c(O)c(-c2cc(CC=C)c(O)c(CN3CCN(C)CC3)c2)c1 | 4.04 | IC50 (K562 [4]): > 40 µM; IC50 (HepG2 [5]): > 40 µM
C=CCc1cc(/C=N\c2ccccc2)c(O)c(-c2ccc(O)c(CC=C)c2)c1 | 6.47 | 
C=CCc1ccc(O)c(-c2ccc3c(c2)CC(C)O3)c1 (centres undefined) | 4.65 | IC50 (HepG2 [2]): 126 µM; IC50 (K562 [3]): 126 µM; IC50 (A549): 116 µM
C=CCc1cc(/C=N/O)c(O)c(-c2ccc(O)c(CC=C)c2)c1 | 5.35 | 
C=CCc1cc(N)c(O)c(-c2cc(N)c(O)c(CC=C)c2)c1 | 3.62 | IC50 (HepG2 [2]): > 128 µM; IC50 (K562 [3]): > 128 µM; IC50 (A549): > 128 µM

SMILES | logP [1] | also measured
C=CCc1cc(CN(C)C)c(O)c(-c2cc(CC=C)c(O)c(CN(C)C)c2)c1 | 4.26 | IC50 (HepG2 [2]): 47.5 µM; IC50 (K562 [3]): 31.6 µM; IC50 (A549): 60.8 µM
OCC(O)Cc1ccc(O)c(-c2ccc(O)c(CC(O)CO)c2)c1 (centres undefined) | 1.16 | IC50 (HepG2 [2]): > 128 µM; IC50 (K562 [3]): > 128 µM; IC50 (A549): > 128 µM
C=CCc1ccc(O)c(-c2ccc(O)c(CC(CO)OC)c2)c1 (centres undefined) | 3.7 | IC50 (HCT-116): > 40 µM; IC50 (HepG2 [6]): > 40 µM; IC50 (NCI-H1975): > 40 µM
C=CCc1cc(NC(C)=O)c(O)c(-c2cc(CC=C)c(O)c(NC(C)=O)c2)c1 | 3.09 | IC50 (HepG2 [2]): > 128 µM; IC50 (K562 [3]): > 128 µM; IC50 (A549): > 128 µM
CCCc1ccc(O)c(-c2ccc3c(c2)CC(C)O3)c1 (centres undefined) | 5.13 | IC50 (HepG2 [2]): 122 µM; IC50 (K562 [3]): 72.9 µM; IC50 (A549): 96.1 µM
C=CCc1cc(-c2ccc3c(c2)OCCO3)ccc1O | 3.98 | 
C=CCc1cc(-c2ccc3c(c2)OCO3)ccc1O | 4.36 | 
C=CCc1cc(/C=N/O)c(O)c(-c2cc(/C=N/O)c(O)c(CC=C)c2)c1 | 5.49 | 
C=CCc1ccc(O)c(-c2cc(CC=C)c(O)c(C(C)(C)C)c2)c1 | 6.43 | IC50 (HepG2 [2]): 31.1 µM; IC50 (K562 [3]): 32.5 µM; IC50 (A549): 25.7 µM
C=CCc1cc(-c2cc(CC=C)c(O)c([N+](=O)[O-])c2)c(O)c([N+](=O)[O-])c1 | 4.57 | IC50 (HepG2 [2]): > 128 µM; IC50 (K562 [3]): > 128 µM; IC50 (A549): > 128 µM
C=CCc1cc(/C=N/Nc2ccccc2)c(O)c(-c2ccc(O)c(CC=C)c2)c1 | 7.76 | 
C=CCc1ccc(O)c(-c2cc(/C=N/O)c(O)c(CC=C)c2)c1 | 5.14 | 
C=CCc1ccc(O)c(-c2cc(/C=C3\SC(=O)NC3=O)c(O)c(CC=C)c2)c1 | 4.27 | 
C=CCc1ccc(O)c(-c2cc(/C=C(\C#N)C(=O)OCC)c(O)c(CC=C)c2)c1 | 5.23 | 
C=CCc1cc(/C=C2\SC(=O)NC2=O)c(O)c(-c2cc(/C=C3\SC(=O)NC3=O)c(O)c(CC=C)c2)c1 | 3.74 | 
C=CCc1cc(/C=C(\C#N)C(=O)OCC)c(O)c(-c2ccc(O)c(CC=C)c2)c1 | 5.44 | 
C=CCc1cc(/C=N/CCN)c(O)c(-c2ccc(O)c(CC=C)c2)c1 | 3.57 | 
C=CCc1cc(/C=C2\SC(=O)NC2=O)c(O)c(-c2ccc(O)c(CC=C)c2)c1 | 4.48 | 
C=CCc1ccc(OC)c(-c2ccc(OC)c(CC=C)c2)c1 | 5.35 | 
C=CCc1ccc(OC)c(-c2ccc(O)c(CC=C)c2)c1 | 5.28 | 
C=CCc1ccc(Oc2cc(CC=C)ccc2O)cc1 [ISOMAGNOLOL] | 4.82 | 
C=CCc1ccc(O)c(-c2cc(CC=C)ccc2O)c1 [MAGNOLOL] | 4.8 | 
C=CCc1ccc(O)c(-c2ccc(OC)c(CC=C)c2)c1 [METHYLHONOKIOL] | 5.07 | 
